Source: PubChem
PRMT1 inh: PRMT1 (human) inhibition, primary screen | recombinant PRMT1, activity-based probe fluorescence polarization | inhibition, % at 2.79 µM | actives 1.3% (n = 370,000) | AID 652257;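 active means inhibition above about 21% made by adding two undisclosed values, limit read from the data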
Target sequence (Q99873 whole entry, looked up): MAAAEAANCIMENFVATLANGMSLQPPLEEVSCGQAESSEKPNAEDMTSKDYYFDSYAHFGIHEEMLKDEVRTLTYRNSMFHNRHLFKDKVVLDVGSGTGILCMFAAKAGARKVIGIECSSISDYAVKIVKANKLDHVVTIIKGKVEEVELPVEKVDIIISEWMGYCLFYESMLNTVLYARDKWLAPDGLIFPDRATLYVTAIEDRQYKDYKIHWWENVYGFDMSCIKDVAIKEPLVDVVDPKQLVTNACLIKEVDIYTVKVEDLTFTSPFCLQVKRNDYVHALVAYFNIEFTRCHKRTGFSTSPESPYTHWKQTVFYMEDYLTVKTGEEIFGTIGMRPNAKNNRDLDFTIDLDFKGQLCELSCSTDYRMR
LEDGF integ inh: blocks HIV-1 LEDGF/p75-dependent DNA integration; TR-FRET IN-LEDGF/p75 DNA integration, Eu/Cy5; AID 743269; actives 0.64% (n = 370,000); inhibition, % at 3.7 µM;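 active means inhibition above the screen-wide mean plus 3 SD, cut at about 13% in these data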;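 further: signal is the Cy5 over europium emission ratio at 671 and 618 nm; 0% = plate median of compound wells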
UHRF1 MBD2 ctr: human UHRF1 methylated DNA binding inhibitors; inhibition, % at 4.4 µM; UHRF1 binding to methylated oligo, TR-FRET; Q96T88; actives 0.75% (n = 370,000); in the data active means inhibition above about 21%;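 further: UHRF1 SRA domain binding a hemimethylated CpG hairpin DNA probe; 0% = median of test compound wells and 100% = reference inhibitor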
TDP2 inh: TDP2 (human) inhibition, absorbance primary screen. O95551. recombinant TDP2, T5PNP hydrolysis, p-nitrophenol absorbance 415 nm. inhibition, % at 12.8 µM. actives 0.34% (n = 370,000);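 active means inhibition above the mean of all tested compounds plus 3 SD, set per campaign, cut at about 25% in these data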;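 further: 0% = DMSO with enzyme and 100% = buffer with substrate but no TDP2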
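Test system: Human TDP2 enzyme | Reagent: 5 mM T5PNP | Compound dosing: 12.8 µM single point, 1% DMSO | Incubation: Enzyme reaction with compound for 2 h at 37 °C | Technique: p-Nitrophenol epi absorbance | Read-out: % inhibition relative to enzyme-containing and enzyme-free wells | Benchmarks: High control without enzyme, low control DMSO plus TDP2 | Replicates: Singlicate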
MBD2 DNA inh: MBD2-methylated oligo binding inhibition; actives 0.31% (n = 370,000); Q9UBB5; TR-FRET, MBD2 binding to methylated oligonucleotide; inhibition, % at 4.4 µM; AID 686964; in the data active means inhibition above about 13%
SIAE inh: blocks human sialic acid acetylesterase | Q9HAT2 | SIAE FP-Rh probe binding, fluorescence polarization | inhibition, % at 9.66 µM | actives 0.69% (n = 370,000);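 active means inhibition above a cutoff: mean of compounds within the control limits plus 3 SD of those, cut at about 17% in these data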;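 further: 0% = plate median of compound wells and 100% = probe without SIAE protein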
SIAE inh conf: human SIAE inhibition, confirmation. shares compounds with SIAE inh. SIAE FP-Rh activity-based probe, fluorescence polarization. inhibition, % at 9.66 µM. AID 1117263. actives 13% (n = 2,300);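 active means mean inhibition of the replicates above the hit cutoff set in the primary screen, cut at about 17% in these data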;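 further: 0% = SIAE with DMSO and probe and 100% = probe without SIAE; inhibitors lower polarization as more probe stays unbound to SIAE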
The depositor's hits bear a star; . = no result given. Most compounds without a hit are left out; they make up all but 3.3% or so of the library.

SMILES	PRMT1 inh	LEDGF integ inh	UHRF1 MBD2 ctr	TDP2 inh	MBD2 DNA inh	SIAE inh	SIAE inh conf
O=S1(=O)c2ccc(Br)cc2OC[C@H](Cc2ccccc2)N1Cc1cn(Cc2ccc(F)cc2)nn1	0	6	3	-16	-1	1	.
O=C(NC1CCCc2c1cnn2-c1ccc(F)cc1F)c1cccs1 (stereo not drawn)	0	-1	0	11	-2	-1	.
COc1ccc(CN2CCC(CNC(=O)NC3CCCC3)CC2)cc1	-2	-2	1	10	2	3	.
COc1cccc(C(=O)OC(C)C(=O)Nc2ccc3c(c2)OCO3)c1 (stereo not drawn)	3	2	-1	6	-6	19*	1
CCOc1ccc2[nH]c3c(NCCc4ccc(OC)c(OC)c4)ncnc3c2c1	6	-7	45*	1	2	19*	14
CCOC(=O)c1csc(NC(=O)C2CCCN(S(=O)(=O)c3ccc(C)cc3)C2)n1 (stereo not drawn)	0	0	1	9	2	-2	.
Cc1c(CC(=O)O)c(=O)oc2cc(OCc3nn[nH]n3)ccc12	-3	1	1	2	-3	18*	3
CCOc1cc(/C=N/Nc2nc(-c3cccc(S(=O)(=O)N4CCCC4)c3)cs2)ccc1O	3	0	2	-11	2	21*	-1
CC(=O)c1ccc(OCC(=O)NC(=O)NC2CCCC2)cc1	-3	3	-1	-2	-2	18*	4
CCOC(=O)c1sc(/N=C/N(C)C)c(C(=O)OCC)c1C	-1	-2	-2	9	-3	2	.
CN(c1ccccc1)S(=O)(=O)c1cccc(NC(=O)CSc2ncn[nH]2)c1	4	-4	4	0	4	18*	0
CCOC(=O)N1CCN(C(=O)C[C@@H]2C(=O)N(CCc3ccc(Cl)cc3)/C3=C/CCCCC[C@@]32C(=O)OCC)CC1	0	-3	0	0	0	6	.
C/C(=N\NC(=O)c1cc2ccccc2cc1O)c1ccc(C)o1	-1	3	0	-11	2	24*	-2
COc1ccc(-c2nnc(SCC(=O)N/N=C(\C)c3ccc(-c4ccccc4)cc3)n2-c2ccc(C)cc2)cc1	-8	4	3	-1	1	12	.
CCOC(=O)C1CCN(C(=O)COC(=O)c2ccc(Br)o2)CC1	2	-3	-4	-9	-6	-1	.
COCC(=O)/C=C1\Sc2ccccc2N1C	15	-3	0	10	1	0	.
O=C(N/N=C/C=C/c1ccco1)c1cccc([N+](=O)[O-])c1	10	-5	-1	4	-3	17*	-6
CC(=O)c1cccc(Nc2nc(-c3sc(N)nc3C)cs2)c1	10	4	-7	7	-2	-7	.
O=C(NNC(=S)Nc1ccc(Cl)cc1Cl)c1cccnc1	-2	-6	-3	-4	0	20*	2
O=C(Nc1ccc(F)cc1)N1CCCCCC1	-1	3	2	6	-5	18*	-2
Nc1cccc(C2=Nc3cccc4cccc(c34)N2)c1	-5	0	-5	5	-4	45*	4
S=c1[nH]nc(-c2cccnc2)n1/N=C/C=C/c1ccco1	6	0	0	2	-1	0	.
CC[n+]1c(S(=O)(=O)[O-])ccc2ccc(C)cc21	5	-1	2	4	5	-8	.
CCC(CC)C(=O)NCCc1ccc(OC)cc1	0	-2	-2	-6	-4	17*	1
COc1ccc(C2=CCN(C)C(=O)N2c2ccc([N+](=O)[O-])cc2)cc1	5	-4	-2	6	0	8	.
SMILES	PRMT1 inh	LEDGF integ inh	UHRF1 MBD2 ctr	TDP2 inh	MBD2 DNA inh	SIAE inh	SIAE inh conf
COC(=O)[C@]12C[C@H](CC(=O)NCc3cccc4ccccc34)C(=O)N(CCc3ccc(OC)c(OC)c3)C1=C[C@H](COCc1ccccc1)O[C@@H]2C	3	5	-4	-6	-5	-3	.
CC1(C(=O)Nc2ccccc2)CCN1C(=O)CCc1ccc(Cl)cc1Cl (stereo not drawn)	-1	-3	0	2	-6	19*	-1
COc1cc(C(C[N+](=O)[O-])c2c(C)cc3ccccn23)ccc1O (stereo not drawn)	8	-2	-4	-1	-9	19*	6
NNC(=O)c1sc2nc(N3CCOCC3)c3c(c2c1N)CCCC3	-2	0	-2	11	0	18*	2
Cc1cc2c(cc1C)NC1=C(N2)OC(c2cccc(O)c2)C1=O (stereo not drawn)	-3	0	0	-1	-2	28*	-10
O=C(Nc1cccc(S(=O)(=O)Nc2ccccc2F)c1)c1ccco1	7	-5	1	2	1	-2	.
Cn1c(=O)c2c(SCC(=O)Nc3ccccc3F)nc(-c3ccccc3F)nc2n(C)c1=O	-4	1	-1	11	-1	23*	1
COC(=O)[C@]12C[C@H](CC(=O)NCCC(C)C)C(=O)N(Cc3ccco3)C1=C[C@H](C(C)C)O[C@@H]2C1CC1	0	2	-1	-1	-2	1	.
COC(=O)[C@]12C[C@H](CC(=O)N3CCN(C(=O)c4ccco4)CC3)C(=O)N(CCc3ccc(OC)c(OC)c3)C1=C[C@H](C1CCCC1)O[C@@H]2C	0	-3	-1	-3	1	2	.
Cc1cc(F)ccc1C(=O)N1CCC(Oc2cccnc2)CC1	-4	0	1	5	0	9	.
CSC[C@@H]1NC(=S)N(c2ccc(C)cc2)C1=O	0	3	0	-7	7	52*	-110
O=C(O)CCc1nn2c3ccccc3n(CC(=O)O)c2nc1=O	0	-2	-2	7	0	30*	-2
Cc1ccc2nc(-c3cccc(Br)c3)c(Cc3ccccc3)n2c1	-3	3	20	-10	6	-10	.
CC(=O)NC(c1ccccc1)c1cc(Cl)c2cccnc2c1O (stereo not drawn)	-5	0	-5	-15	-4	20*	17*
N#Cc1ccccc1NCC(=O)N1CCN(S(=O)(=O)c2ccccc2)CC1	1	1	1	12	-6	17*	0
Cc1c(C(=O)NNS(=O)(=O)c2ccccc2)sc(=S)n1C	1	0	1	8	3	6	.
C[n+]1ccc2[nH]c3ccccc3c2c1	-3	1	-1	0	1	26*	-6
O=C1CCCN1c1ccc(S(=O)(=O)N2CCCCC2)cc1	-1	0	-3	6	-2	17*	-1
Cc1cc2oc(C(=O)N3CCN(CCc4ccccn4)CC3)c(C)c2cc1C	1	0	3	2	-5	24*	5
O=C(O)c1cccc(Sc2ccc(Br)cc2C(=O)O)c1	-2	-1	0	12	-3	3	.
